Screening results from PubChem.
TRPC4 agonist: TRPC4 (mouse) channel activation; HEK293 TRPC4beta/mu-opioid, Fluo4 calcium fluorescence; active compounds read high; 310,000 tested, 0.49% active; AID 2237; B-score at 10 µM; Q9QUQ5;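 active = B-score above 5 SD of library B-scores, and initial fluorescence ratio not above library mean plus 5 SD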;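 also: positive B-score marks a calcium rise read as TRPC4 activation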
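Material: HEK293 stable line with TRPC4beta plus mu-opioid receptor; technique: Fluo4 calcium-sensitive dye fluorescence, kinetic, 1 Hz baseline; timing: Fluo4 dye loading 45 min at room temperature, 110 s recording; controls: assay buffer as low control, maximal DAMGO as high control; read-out: integrated baseline-normalised fluorescence ratio, converted to per-well B score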
TRPC4 inh: blocks the mouse TRPC4 cation channel; HEK293 TRPC4beta/mu-opioid, DAMGO-evoked Fluo4 calcium flux; active compounds read low; B-score at 10 µM; 300,000 tested, 0.39% active;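 active = B-score over 3 SD under the library average, no early fluorescence shift, positive overall ratio signal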
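Material: HEK293 cells with stable TRPC4beta plus mu-opioid receptor expression; probe or stimulus: DAMGO in two steps, submaximal then maximal; technique: Fluo4 calcium fluorescence by kinetic imaging, 5 s 1 Hz baseline; measure: integrated fluorescence ratio relative to baseline, converted to per-well B score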
TRPC6 inhibitor: inhibitors of mouse TRPC6 channel. B-score at 10 µM. HEK293-TRPC6, membrane potential dye, ACh-evoked depolarization; active compounds read low. 310,000 tested, 1.1% active. Q61143;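 active = B-score under library mean minus 3 SD, initial fluorescence not abnormally high, positive integrated signal ratio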;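 also: B-score derived from integrated fluorescence ratio over the kinetic read; more negative B-score means stronger inhibition of depolarization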
Target sequence (Q61143 whole entry, looked up): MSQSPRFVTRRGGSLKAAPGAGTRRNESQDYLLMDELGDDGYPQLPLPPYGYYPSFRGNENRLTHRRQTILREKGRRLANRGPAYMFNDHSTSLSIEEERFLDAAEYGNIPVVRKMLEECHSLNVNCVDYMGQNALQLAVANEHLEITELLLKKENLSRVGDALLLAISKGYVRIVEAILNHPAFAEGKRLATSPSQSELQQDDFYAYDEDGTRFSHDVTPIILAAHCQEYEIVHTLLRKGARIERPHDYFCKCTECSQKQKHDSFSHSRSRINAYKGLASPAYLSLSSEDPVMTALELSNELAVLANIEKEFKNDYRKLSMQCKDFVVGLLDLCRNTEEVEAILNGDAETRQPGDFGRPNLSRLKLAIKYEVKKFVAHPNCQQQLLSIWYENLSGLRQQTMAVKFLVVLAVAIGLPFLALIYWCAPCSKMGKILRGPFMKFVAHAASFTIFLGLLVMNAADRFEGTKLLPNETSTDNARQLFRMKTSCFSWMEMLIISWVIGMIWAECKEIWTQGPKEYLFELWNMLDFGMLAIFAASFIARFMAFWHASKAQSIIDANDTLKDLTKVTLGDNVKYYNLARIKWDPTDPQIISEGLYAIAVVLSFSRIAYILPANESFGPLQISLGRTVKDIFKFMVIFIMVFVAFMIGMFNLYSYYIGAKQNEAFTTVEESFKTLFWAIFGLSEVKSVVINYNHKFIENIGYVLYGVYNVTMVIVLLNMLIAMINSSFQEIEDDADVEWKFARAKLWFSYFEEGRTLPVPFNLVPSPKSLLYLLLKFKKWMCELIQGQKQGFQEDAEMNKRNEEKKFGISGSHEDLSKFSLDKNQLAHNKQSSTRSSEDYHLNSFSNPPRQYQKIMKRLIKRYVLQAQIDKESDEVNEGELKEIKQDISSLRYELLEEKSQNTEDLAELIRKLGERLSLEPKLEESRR
TRPC4 potent: allosterically enhances the mouse TRPC4 cation channel; Q9QUQ5; HEK293 TRPC4beta/mu-opioid, DAMGO EC20, Fluo-4 Ca2+ flux; active compounds read high; B-score at 10 µM; 310,000 tested, 0.42% active; AID 2227;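 active = B-score of calcium response area above 5 SD of library B-scores, with initial fluorescence ratio within 5 SD of library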
TRPC6 activator: mouse TRPC6 channel activation. AID 2550. B-score at 10 µM. 310,000 tested, 0.13% active. Q61143. HEK293-TRPC6 membrane potential dye fluorescence; active compounds read high;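 active = B-score of the integrated fluorescence ratio above library mean plus 3 SD, and starting fluorescence ratio within library mean plus 5 SD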;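 also: higher score means more depolarization so channel activation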
TRPC4 sel inh 2: mouse TRPC4 off-target activity of TRPC6 inhibitors, second screen | shares compounds with TRPC6 inhibitor | HEK293 TRPC4/MOR, membrane potential dye fluorescence; channel activated by saturating DAMGO dose | inhibition, % at 10 µM | 920 tested, 42% active | AID 2776;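 active = compounds whose fluorescence signal differed from control wells by over 3 SD, either direction, in both duplicate plates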
TRPC4 spec: tests whether TRPC6 inhibitors also affect mouse TRPC4 | shares compounds with TRPC6 inhibitor | HEK293 TRPC4/mu-opioid, membrane potential fluorescence | activity change, negative = inhibition, % at 10 µM | 920 tested, 61% active;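 active = rise or fall in signal beyond 3 SD of buffer-only wells in both replicate plates, either sign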;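 also: integrated kinetic ratio of fluorescence range over baseline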
HEK293 MPD ctr 2-1: second check of TRPC6 inhibitor effects in parental HEK293 cells | shares compounds with TRPC6 inhibitor | parental HEK293 membrane potential dye fluorescence; maximal acetylcholine challenge after compound addition | signal change vs control, % at 10 µM | 920 tested, 31% active | AID 2779;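 active = membrane potential signal moving either way by over 3 SD of the maximum-effect control, in both duplicate plates, meaning non-specific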
HEK293 MPD ctr-1: parental HEK293 nonspecific activity of TRPC6 inhibitors. membrane potential signal change, % at 10 µM. AID 2780. 920 tested, 60% active. shares compounds with TRPC6 inhibitor. parental HEK293 membrane potential dye fluorescence;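 active = membrane potential signal shifting up or down by more than 3 SD of buffer-only wells, on both duplicate plates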
HEK293 MPD ctr-2: checks TRPC6 modulator effects in parental HEK293 cells | shares compounds with TRPC6 inhibitor | membrane potential dye fluorescence | membrane potential signal change, % at 10 µM | 2,400 tested, 51% active | AID 488924;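 active = membrane potential signal moves up or down beyond 5 SD from buffer-only wells, on both duplicate plates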
HEK293 MPD ctr 2-2: second counter-screen for TRPC6 modulators: effect in parental HEK293 cells. inhibition, % at 10 µM. 2,400 tested, 14% active. shares compounds with TRPC6 inhibitor. membrane potential dye fluorescence; after compound, maximal acetylcholine stimulation;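 active = membrane potential signal drops by more than 5 SD from the mean control signal, in both duplicate plates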
TRPC4/MOR mod: selectivity of TRPC6 modulators against mouse TRPC4 | shares compounds with TRPC6 inhibitor | HEK293 TRPC4/mu-opioid, membrane potential fluorescence | percent change from control (negative = decrease, positive = increase), % at 10 µM | 2,400 tested, 69% active | AID 488927;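 active = membrane potential signal moved up or down beyond 5 SD of buffer control wells, in both duplicate plates, actives on both sides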
TRPC4 ctr inh 2: second selectivity test of TRPC6 modulators against mouse TRPC4 | shares compounds with TRPC6 inhibitor | HEK293 TRPC4/mu-opioid, membrane potential dye fluorescence; stimulated with maximal-effect DAMGO | inhibition, % at 10 µM | 2,400 tested, 55% active | AID 488928;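 active = drop in membrane potential signal beyond 5 SD of the control wells in both duplicate plates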;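 also: TRPC4 counter screen for TRPC6 hits run under conditions tuned for TRPC6 not TRPC4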
TRPC6 inh conf: mouse TRPC6 inhibitor confirmation; inhibition, % at 10 µM; HEK293-TRPC6, membrane potential dye, ACh-evoked depolarization; 3,300 tested, 43% active; shares compounds with TRPC6 inhibitor; AID 488960;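 active = fluorescence ratio falls more than 5 SD below the full-stimulation control mean, in both duplicate runs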;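 also: integrated fluorescence ratio of peak minus minimum over baseline after agonist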
TRPC6 act conf: confirmation of mouse TRPC6 activators. shares compounds with TRPC6 inhibitor. HEK293-TRPC6 membrane potential dye fluorescence, FDSS. activation, % at 10 µM. 2,800 tested, 11% active. AID 488961;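 active = ratio signal rise beyond 5 SD above unstimulated control wells' mean, seen in both duplicate runs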
Large screens that a line does not name were inactive (follow-up assays come after a bar, where shown). An excerpt weighted towards active compounds, which were near 2.3% of everything screened.

COc1ccc(O)c(C(=O)C2c3ccccc3C(=O)N2c2ccc(C)cc2)c1 (stereo not given)	none
CCC(OCC(O)CN1CCN(CCN2C(=O)c3cccc4cccc(c34)C2=O)CC1)c1ccccc1 (stereo not given)	TRPC6 inhibitor -6.1 | HEK293 MPD ctr-2 -90% | HEK293 MPD ctr 2-2 inactive | TRPC4/MOR mod -29% | TRPC4 ctr inh 2 77% | TRPC6 inh conf 60% | TRPC6 act conf inactive
c1ccc(-c2nc3ccccn3c2NCc2ccc3c(c2)OCO3)cc1	none
O=C(Nc1ccc2c(c1)OCCO2)c1ccc(NC(=O)C2CCCO2)cc1 (stereo not given)	TRPC6 inhibitor -5.2 | HEK293 MPD ctr-2 inactive | HEK293 MPD ctr 2-2 inactive | TRPC4/MOR mod inactive | TRPC4 ctr inh 2 inactive | TRPC6 inh conf inactive | TRPC6 act conf inactive
COc1ccc(C(C(=O)NC2CCCC2)N(C(=O)c2csnn2)C2CCCC2)cc1 (stereo not given)	TRPC6 inhibitor -6.3 | HEK293 MPD ctr-2 inactive | HEK293 MPD ctr 2-2 inactive | TRPC4/MOR mod 18% | TRPC4 ctr inh 2 inactive | TRPC6 inh conf inactive
Cc1ccc(-c2csc(N(CCCN3CCOCC3)C(=O)c3ccco3)n2)cc1	none
CC(NCCC(Cc1ccccc1)c1ccco1)c1ccccc1 (stereo not given)	TRPC4 inh -6, TRPC6 inhibitor -5.6, TRPC6 activator 12 | HEK293 MPD ctr-2 167% | HEK293 MPD ctr 2-2 inactive | TRPC4/MOR mod 42% | TRPC4 ctr inh 2 40% | TRPC6 inh conf inactive | TRPC6 act conf 36%
CCOc1ccc(Cl)cc1/C=N/O	TRPC4 inh -6, TRPC6 inhibitor -8.7, TRPC6 activator 13 | HEK293 MPD ctr-2 104% | HEK293 MPD ctr 2-2 inactive | TRPC4/MOR mod 21% | TRPC4 ctr inh 2 41% | TRPC6 inh conf 78% | TRPC6 act conf 115%
O=C(CCc1ccccc1)NCCc1ccc(F)cc1	none
COc1cc(/C=C(\C#N)c2ccccn2)cc(OC)c1O	TRPC6 inhibitor -5.11, TRPC6 activator 13.6 | HEK293 MPD ctr-2 458.0% | HEK293 MPD ctr 2-2 72.5% | TRPC4/MOR mod 66.5% | TRPC4 ctr inh 2 inactive | TRPC6 inh conf 46.5% | TRPC6 act conf 146.5%
CCc1noc(C)c1C(=O)Nc1ccc(-c2nnc3n2CCCCC3)cc1	TRPC6 inhibitor -5 | HEK293 MPD ctr-2 inactive | HEK293 MPD ctr 2-2 inactive | TRPC4/MOR mod inactive | TRPC4 ctr inh 2 inactive | TRPC6 inh conf inactive | TRPC6 act conf inactive
Cc1onc(-c2c(Cl)cccc2Cl)c1NC(=O)N1CCSCC1	TRPC6 activator 12 | HEK293 MPD ctr-2 inactive | HEK293 MPD ctr 2-2 inactive | TRPC4/MOR mod inactive | TRPC4 ctr inh 2 inactive | TRPC6 inh conf inactive | TRPC6 act conf inactive
O=C(O)c1ccccc1N/N=C/c1cc(Br)cc(Br)c1O	TRPC4 inh -9, TRPC6 inhibitor -6.5 | HEK293 MPD ctr-2 inactive | HEK293 MPD ctr 2-2 inactive | TRPC4/MOR mod -11% | TRPC4 ctr inh 2 74% | TRPC6 inh conf inactive | TRPC6 act conf inactive
Cc1cc([N+](=O)[O-])c(C)cc1-c1ccc(/C=N/n2cnnc2)o1	TRPC6 inhibitor -5.8 | HEK293 MPD ctr-2 -107.5% | HEK293 MPD ctr 2-2 inactive | TRPC4/MOR mod -23.0% | TRPC4 ctr inh 2 34.0% | TRPC6 inh conf inactive | TRPC6 act conf inactive
CC(O)(C#CCN1CCCCC1)c1ccccc1 (stereo not given)	none
COc1ccc(C2=C(C=O)Cc3ccccc3O2)cc1	none
COC(=O)c1ccc(Cl)cc1N(Cc1c(F)cccc1Cl)S(C)(=O)=O	TRPC4 agonist 65, TRPC6 inhibitor -5.27 | HEK293 MPD ctr-2 303.0% | HEK293 MPD ctr 2-2 113.0% | TRPC4/MOR mod 44.0% | TRPC4 ctr inh 2 38.5% | TRPC6 inh conf inactive
O=C(Nc1cccc(CNCCc2c[nH]c3ccccc23)c1)c1ccccc1Cl	TRPC6 inhibitor -6.5 | HEK293 MPD ctr-2 inactive | HEK293 MPD ctr 2-2 inactive | TRPC4/MOR mod -15% | TRPC4 ctr inh 2 80% | TRPC6 inh conf 55% | TRPC6 act conf inactive
CCOc1ccccc1N1CC(C(=O)Nc2c(C)n(C)n(-c3ccccc3)c2=O)CC1=O (stereo not given)	none
CCN1C(=O)[C@H]2[C@@H](c3ccc(-c4ccc(C(C)=O)cc4)cc3)N3CCCC[C@@]3(C(=O)OC)[C@H]2C1=O	none
COc1ccc2sc(N(CCN(C)C)C(=O)c3cc(Cl)sc3Cl)nc2c1	none
Cc1ccc(C)c(S(=O)(=O)NCC(=O)Nc2ccc3c(c2)OCO3)c1	none
CC(C)c1ccccc1NC(=O)C1C2C=CC(C2)C1C(=O)O (stereo not given)	none
Clc1ccc(-[n+]2c(-c3cccc(Br)c3)[nH]c3nc4ccccc4nc32)cc1	TRPC6 inhibitor -5.1 | HEK293 MPD ctr-2 inactive | HEK293 MPD ctr 2-2 inactive | TRPC4/MOR mod inactive | TRPC4 ctr inh 2 38% | TRPC6 inh conf inactive | TRPC6 act conf inactive
COc1ccc(CNC(=O)CCS(=O)(=O)c2ccc3c(c2)CC(C)N3C(=O)C2CC2)cc1 (stereo not given)	none
C[C@]12CCC[C@H](O1)c1c(cc3c(c1O)C(=O)c1c(O)cc(O)cc1C3=O)O2	TRPC6 activator 13 | HEK293 MPD ctr-2 274% | HEK293 MPD ctr 2-2 inactive | TRPC4/MOR mod 58% | TRPC4 ctr inh 2 inactive | TRPC6 inh conf inactive | TRPC6 act conf 91%
CC[N+](C)(CC)CC(=O)OCC1C(C)C=C(C)CC1C (stereo not given)	TRPC6 inhibitor -8.4 | TRPC4 sel inh 2 inactive | TRPC4 spec inactive | HEK293 MPD ctr 2-1 inactive | HEK293 MPD ctr-1 inactive | TRPC6 inh conf inactive | TRPC6 act conf inactive
CCn1cnc2cc(NCc3ccc(Br)cc3)ccc21	TRPC6 inhibitor -5 | HEK293 MPD ctr-2 inactive | HEK293 MPD ctr 2-2 inactive | TRPC4/MOR mod inactive | TRPC4 ctr inh 2 40% | TRPC6 inh conf 40% | TRPC6 act conf inactive
